According to ChEMBL document CHEMBL4014310, “Selective IKur Inhibitors for the Potential Treatment of Atrial Fibrillation: Optimization of the Phenyl Quinazoline Series Leading to Clinical Candidate 5-[5-Phenyl-4-(pyridin-2-ylmethylamino)quinazolin-2-yl]pyridine-3-sulfonamide” (J Med Chem, 2017):
The source made the active and inactive calls. No cut-off for these calls is given here.

Legend:
[1] = target: Potassium voltage-gated channel subfamily A member 5 (Homo sapiens, UniProt P22460); experiment: Inhibition of recombinant human Kv1.5 expressed in mouse L929 cells by patch clamp assay; format: cell-based
Summary of the method: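 Whole-cell patch clamp of IKur current in mouse L-929 cells transfected with human KV1.5 and stably expressing the channel.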

[2] = Protein binding in human plasma; format: ADME, cell-free; conditions: read-out: PPB
[3] = Protein binding in rat plasma; format: ADME, cell-free; conditions: read-out: PPB
[4] = Inhibition of sodium channel (unknown origin); set-up: species or system Homo sapiens
[5] = Clearance in mouse at 2 mg/kg, iv or 5 mg/kg, po; format: ADME, organism-based; conditions: in vivo
Summary of the method: (§1)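 Single-dose PK study in mouse and rat (2 mg/kg iv, 5 mg/kg po), cynomolgus monkey (1 mg/kg iv and po) and dog (0.1 mg/kg iv, 1 mg/kg po). Dosing vehicle was 1:4:5 EtOH/propylene glycol/PEG400. Clearance, Vss, half-life, Cmax, Tmax, AUC (μM h) and oral %F were derived from plasma levels.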

[6] = Volume of distribution at steady state in mouse at 2 mg/kg, iv or 5 mg/kg, po; format: ADME, organism-based; conditions: in vivo, read-out: Vdss
Summary of the method: (§2)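 Single-dose PK in mouse and rat (2 mg/kg iv, 5 mg/kg po), cynomolgus monkey (1 mg/kg iv and po) and dog (0.1 mg/kg iv, 1 mg/kg po). Dosing vehicle was 1:4:5 EtOH/propylene glycol/PEG400. Parameters reported: clearance, Vss, half-life, Cmax, Tmax, AUC and oral bioavailability.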

[7] = Tmax in mouse at 2 mg/kg, iv or 5 mg/kg, po; format: ADME, organism-based; conditions: in vivo; summary of the method: as §2
[8] = Oral bioavailability in mouse at 5 mg/kg; format: ADME, organism-based; conditions: in vivo; summary of the method: as §2
[9] = Clearance in rat at 2 mg/kg, iv or 5 mg/kg, po; format: ADME, organism-based; conditions: in vivo; summary of the method: as §1
[10] = Half life in rat at 2 mg/kg, iv or 5 mg/kg, po; format: ADME, organism-based; conditions: in vivo; summary of the method: as §1
[11] = Oral bioavailability in rat at 5 mg/kg; format: ADME, organism-based; conditions: in vivo; summary of the method: as §2
[12] = Oral bioavailability in rat at 5 mg/kg using crystalline form; format: ADME, organism-based; conditions: in vivo
[13] = Oral bioavailability in cynomolgus monkey at 1 mg/kg; format: ADME, organism-based, Macaca fascicularis; conditions: in vivo; summary of the method: as §1
[14] = Cmax in dog at 0.1 mg/kg, iv or 1 mg/kg, po; format: ADME, organism-based, Canis lupus familiaris; conditions: in vivo; summary of the method: as §1
[15] = AUC in dog at 0.1 mg/kg, iv or 1 mg/kg, po; format: ADME, organism-based, Canis lupus familiaris; conditions: in vivo; summary of the method: as §1
Oryctolagus cuniculus [16] = experiment: Antiatrial fibrillation activity in methoxamine-sensitised rabbit assessed as increase in atrial effective refractory period at 1 mg/kg, iv administered as 20 mins infusion relative to control; format: functional
Summary of the method: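 Rabbit, iv dosing at 1 or 3 mg/kg. AERP was measured at 10, 20 and 30 min time points as % prolongation, and plasma compound concentration was measured at the same time points and correlated with the AERP change.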

[17] = Plasma concentration in methoxamine-sensitised rabbit at 3 mg/kg, iv administered as 10 mins infusion; format: ADME, organism-based, Oryctolagus cuniculus
[18] = Plasma concentration in methoxamine-sensitised rabbit at 3 mg/kg, iv administered as 20 mins infusion; format: ADME, organism-based, Oryctolagus cuniculus
[19] = Plasma concentration in methoxamine-sensitised rabbit at 3 mg/kg, iv administered as 30 mins infusion; format: ADME, organism-based, Oryctolagus cuniculus
Oryctolagus cuniculus [20] = experiment: Effect on ventricle effective refractory period in methoxamine-sensitised rabbit at 3 mg/kg, iv administered as 10 to 30 mins infusion; format: ADME, organism-based; conditions: in vivo
Oryctolagus cuniculus [21] = experiment: Antiatrial fibrillation activity in methoxamine-sensitised rabbit assessed as increase in atrial effective refractory period at 0.17 mg/kg, iv administered as 15 mins infusion relative to control; format: functional
Summary of the method: (§3)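 Rabbit, iv infusion of compound in DMF (0.17 mg/mL) with a 0.17 mg/kg maintenance dose. AERP was normalized to DMF vehicle, with time counted from the start of the maintenance infusion. Tissues were collected after 30 min. n = 3 rabbits; means ± standard error.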

Oryctolagus cuniculus [22] = experiment: Antiatrial fibrillation activity in methoxamine-sensitised rabbit assessed as increase in atrial effective refractory period at 0.17 mg/kg, iv measured 15 mins post infusion relative to control; format: functional; summary of the method: as §3
Oryctolagus cuniculus [23] = experiment: Antiatrial fibrillation activity in methoxamine-sensitised rabbit assessed as plasma concentration required to show increase in atrial effective refractory period at 0.17 mg/kg, iv administered as 1 min infusion; format: functional, organism-based; summary of the method: as §3
Oryctolagus cuniculus [24] = experiment: Antiatrial fibrillation activity in methoxamine-sensitised rabbit assessed as plasma concentration required to show increase in atrial effective refractory period at 0.17 mg/kg, iv administered as 15 mins infusion; format: functional, organism-based; summary of the method: as §3
Oryctolagus cuniculus [25] = experiment: Antiatrial fibrillation activity in methoxamine-sensitised rabbit assessed as plasma concentration required to show increase in atrial effective refractory period at 0.17 mg/kg, iv measured 15 mins post infusion; format: functional, organism-based; summary of the method: as §3
Canis familiaris [26] = experiment: Antiarrhythmic activity in mongrel dog heart failure model assessed as reduction in mean number of pacing-induced atrial fibrillation at 0.1 to 0.3 mg/kg, po; format: functional, organism-based; conditions: Canis lupus familiaris
Summary of the method: (§4)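 Simultaneous atrio-ventricular pacing dog model of atrial arrhythmia. Compound was given orally at 0.1 or 0.3 mg/kg in 10% EtOH/40% propylene glycol/50% PEG 400. AF inducibility was scored as mean number of AF inductions and total AF duration, with QTc monitored and plasma concentration measured. n = 7 control, 5 (0.1 mg/kg) and 6 (0.3 mg/kg) dogs.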

Canis familiaris [27] = experiment: Effect on QTc interval in pacing-induced mongrel dog heart failure model at 0.1 to 0.3 mg/kg, po; format: organism-based, Canis lupus familiaris; conditions: in vivo; summary of the method: as §4
[28] = Solubility of the compound in pH 1 to 8 solution using crystalline form; format: physicochemical
Rhesus monkey = experiment: Drug absorption in monkey famotidine model at 10 mg/kg; format: ADME, organism-based, Macaca mulatta; conditions: in vivo

Sequence of Potassium voltage-gated channel subfamily A member 5 (P22460 whole entry): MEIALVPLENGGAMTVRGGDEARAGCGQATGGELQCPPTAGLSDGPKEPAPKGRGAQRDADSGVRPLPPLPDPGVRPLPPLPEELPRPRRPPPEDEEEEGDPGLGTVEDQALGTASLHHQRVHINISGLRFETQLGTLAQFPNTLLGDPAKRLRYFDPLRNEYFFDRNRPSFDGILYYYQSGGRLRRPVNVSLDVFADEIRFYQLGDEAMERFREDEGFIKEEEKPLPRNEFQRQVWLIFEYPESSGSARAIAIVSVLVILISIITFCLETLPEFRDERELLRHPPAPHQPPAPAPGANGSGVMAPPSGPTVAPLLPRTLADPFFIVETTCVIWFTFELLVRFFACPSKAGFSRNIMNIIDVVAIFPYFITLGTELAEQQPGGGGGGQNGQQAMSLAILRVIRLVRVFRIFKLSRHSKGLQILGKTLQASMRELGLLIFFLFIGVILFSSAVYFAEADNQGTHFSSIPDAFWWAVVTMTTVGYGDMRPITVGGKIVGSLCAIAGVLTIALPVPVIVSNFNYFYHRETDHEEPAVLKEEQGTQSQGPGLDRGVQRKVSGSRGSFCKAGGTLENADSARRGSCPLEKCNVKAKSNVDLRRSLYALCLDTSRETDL

With NS(=O)(=O)c1cncc(-c2nc(NCc3ccccn3)c3c(-c4ccccc4)cccc3n2)c1 [BMS-919373] the IC50 [1] was 46 to 50 nM, the fraction unbound [2] was less than 0.01 and the fraction unbound [3] was less than 0.01. For the same compound, the IC50 [4] was greater than 10000 nM, the clearance [5] was 10.6 mL/min/kg and the Vd [6] was 1.8 L/kg. The Tmax [7] was 0.5 h, the bioavailability [8] was 100% and the clearance [9] was 3.3 mL/min/kg. It also gave a half-life [10] of 3.2 h, a bioavailability [11] of 100% and a bioavailability [12] of 35%. For the same compound, the bioavailability [13] was 100%, the Cmax [14] was 7.8 µM and the AUC [15] was 590 µM·h. It also gave an Activity (Oryctolagus cuniculus [16]) of 10.6%, a concentration at 10 min [17] of 2.3 µM and a concentration at 20 min [18] of 3.6 µM. For the same compound, the concentration at 0.5 h [19] was 3.3 µM, the Activity (Oryctolagus cuniculus [20]) was “Non-Toxic” and the Activity (Oryctolagus cuniculus [21]) was 11%. The Activity (Oryctolagus cuniculus [22]) was 9.5%, the Cp (Oryctolagus cuniculus [23]) was 0.42 µM and the Cp (Oryctolagus cuniculus [24]) was 0.16 µM. For the same compound, the Cp (Oryctolagus cuniculus [25]) was 0.1 µM, the Activity (Canis familiaris [26]) was “Active” and the Activity (Canis familiaris [27]) was “Non-Toxic”. For the same compound, the solubility [28] was “Soluble” and the Drug absorption (Rhesus monkey) was “Active”.
